Measurements taken from PubChem BioAssay.
Activity calls are given as the source filed them.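 The calls were made as follows, unless noted: active = viability loss from added drug above about 55%, and viability with drug at most 40%, in both replicates (limit read from the data, passing the limit was not always enough); inconclusive = both conditions met in only one replicate; inactive = neither replicate meets both conditions.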

Columns and labels:
[1] = Her2 expression decrease, cell viability multiplex – SKBR3 breast tumor cells, AlphaScreen, ATP viability, primary screen (AID 461;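 active = Her2 level under about 52% in both replicate screens, with viability over 70% of control, limit read from the data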;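 as to Her2 level: lower value means less Her2 protein in the cells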;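 as to viability: percent of carrier control wells set as 100% viability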); conditions: SKBR3 Her2 protein level, 18-24 h, measured here: SKBR3 viability, ATP luminescence, at 10 µM
[2] = target: Receptor tyrosine-protein kinase erbB-2 (Homo sapiens) (UniProt P04626); assay: as above; conditions: 18-24 h, at 10 µM, stronger effect = lower value
Chain of Receptor tyrosine-protein kinase erbB-2 (Homo sapiens) (P04626 whole entry, looked up): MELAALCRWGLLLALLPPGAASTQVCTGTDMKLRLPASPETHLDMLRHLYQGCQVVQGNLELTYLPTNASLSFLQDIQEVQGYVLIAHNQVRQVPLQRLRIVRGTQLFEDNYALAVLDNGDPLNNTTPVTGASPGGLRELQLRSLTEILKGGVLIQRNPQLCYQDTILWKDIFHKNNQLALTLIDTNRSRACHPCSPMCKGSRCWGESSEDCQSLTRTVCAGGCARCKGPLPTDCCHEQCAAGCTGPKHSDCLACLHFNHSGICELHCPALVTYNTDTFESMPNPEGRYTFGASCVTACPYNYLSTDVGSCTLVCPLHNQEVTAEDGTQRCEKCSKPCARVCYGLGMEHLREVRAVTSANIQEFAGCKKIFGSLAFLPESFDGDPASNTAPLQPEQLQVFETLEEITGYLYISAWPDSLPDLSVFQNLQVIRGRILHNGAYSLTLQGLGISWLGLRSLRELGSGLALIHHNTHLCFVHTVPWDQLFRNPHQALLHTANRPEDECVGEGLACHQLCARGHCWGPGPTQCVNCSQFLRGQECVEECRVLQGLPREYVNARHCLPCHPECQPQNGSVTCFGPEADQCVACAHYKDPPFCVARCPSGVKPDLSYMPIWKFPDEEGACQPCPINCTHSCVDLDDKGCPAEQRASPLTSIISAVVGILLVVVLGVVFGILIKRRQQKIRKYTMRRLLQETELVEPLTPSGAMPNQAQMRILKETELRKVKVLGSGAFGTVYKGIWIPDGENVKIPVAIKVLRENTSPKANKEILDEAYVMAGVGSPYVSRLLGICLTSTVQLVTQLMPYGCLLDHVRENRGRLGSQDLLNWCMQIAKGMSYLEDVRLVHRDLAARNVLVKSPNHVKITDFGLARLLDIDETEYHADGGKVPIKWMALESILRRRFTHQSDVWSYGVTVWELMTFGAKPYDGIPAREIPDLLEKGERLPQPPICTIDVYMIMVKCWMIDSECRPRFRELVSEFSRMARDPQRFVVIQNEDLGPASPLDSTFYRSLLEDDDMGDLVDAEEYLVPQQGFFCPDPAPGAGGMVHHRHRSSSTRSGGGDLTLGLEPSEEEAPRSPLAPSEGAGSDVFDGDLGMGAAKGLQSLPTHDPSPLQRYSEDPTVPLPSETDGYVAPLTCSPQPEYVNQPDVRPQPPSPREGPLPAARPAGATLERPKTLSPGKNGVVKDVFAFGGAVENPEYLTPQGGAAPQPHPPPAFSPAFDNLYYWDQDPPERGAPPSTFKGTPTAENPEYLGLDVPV

[3] = reduced viability of SK-BR-3 breast cancer cells – cell-based, 24 h, human, pilot screen (AID 572;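 active = viability at or below 10% of carrier control in both of two separate runs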;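 also: compound exposure lasted between 18 and 24 h rather than exactly 24 h; 100% = carrier-treated control wells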); conditions: SK-BR-3 viability, CellTiter-Glo luminescence, at 10 µM, stronger effect = lower value
[4] = HUVEC growth inhibition – cell-based, human, primary screen (AID 575;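 active = viability at or below 30% in both replicate assays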;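 also: 100% = median of untreated cell wells with 0.1% DMSO on each plate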); conditions: HUVEC proliferation, CellTiter-Glo luminescence, 72 h; at 10 µM; stronger effect = lower value
Summary of the method: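 Timing: 72 h treatment at 37 °C; material: HUVEC primary cells; technique: CellTiter-Glo luminescence measuring cellular ATP; controls: vehicle and MePR control wells; measure: percent of median DMSO-control luminescence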

[5] = H69AR cell proliferation blockers – human, duplicate replicates, primary screen (AID 580;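 active = viability at or under a set limit in both replicates, limit being median viability minus 3 SD, cut at about 48% in these data, passing the limit was not always enough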;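 also: 100% = mean luminescence of untreated wells and 0% = no signal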); conditions: H69AR lung tumor cells viability, ATP luminescence, 72 h; at 10 µM; stronger effect = lower value
[6] = MRP1 drug-resistance reversers in H69AR cells – cell-based, doxorubicin co-treatment, pilot screen (AID 601); conditions: CellTiter-Glo, 72 h, at 10 µM; for differential viability (reversal): stronger effect = higher value
[7] = yeast transport mutant growth inhibition pilot in 384-well plates, post-Golgi transport modulator project (AID 636; in the data active = inhibition above about 31%); conditions: absorbance 615 nm, about 18 h, stronger effect = higher value
[8] = growth suppression of yeast trafficking mutant, preliminary HTS, modulators of trafficking downstream of Golgi apparatus project, 1536-format plate, OD 615 nm (AID 637; in the data active = inhibition above about 30%); conditions: yeast transport mutant growth, absorbance 615 nm, 18 h; stronger effect = higher value
[9] = H69AR cells + 2 uM doxorubicin, measured here: viability with 2 uM doxorubicin, stronger effect = lower value
[10] = H69AR cells, compound alone cytotoxicity

Row | Structure (SMILES) | viability [1] [%] | Her2 level [2] | viability [3] | viability [4] | viability [5] | differential viability (reversal) ([6]; H69AR cells + 2 uM doxorubicin) | viability [6, 9] [%] | viability [6, 10] [%] | inhibition [7] | inhibition [8]
1 | CCCCN(CCCC)CCCNC(=O)CC1Oc2ccc(C)cc2NC1=O (stereo not given) | 102 | 84.5% (inactive) | 102% (inactive) | 78% (inactive) | 90.7% (inactive) | 4.72% (inactive) | 86 | 90.7 | -6.76% (inactive) | -3.17% (inactive)
2 | CCOC(=O)c1nnn(CC(=O)Nc2cccc(F)c2)c1C(=O)OCC | 112 | 95% (inactive) | 112% (inactive) | 100% (inactive) | 96.2% (inactive) | 3.89% (inactive) | 92.4 | 96.2 | -1.04% (inactive) | -6.35% (inactive)
3 | CCOC(=O)c1ccccc1NC(=O)c1ccc(NS(C)(=O)=O)cc1 | 93.5 | 83.5% (inactive) | 93.5% (inactive) | 97% (inactive) | 80.7% (inactive) | -1.98% (inactive) | 82.7 | 80.7 | -4.53% (inactive) | -3.81% (inactive)
4 | COCCCNS(=O)(=O)c1ccc2c(c1)CCN2C(C)=O | 97 | 99% (inactive) | 97% (inactive) | 102% (inactive) | 87.1% (inactive) | -17.4% (inactive) | 105 | 87.1 | -0.13% (inactive) | -0.32% (inactive)
5 | CN1C2C=C3C(C#N)=C(N)C(C#N)(C#N)[C@@H](c4ccc(Cl)cc4)[C@@H]3C1CC2 (stereo not given in full) | 95 | 87% (inactive) | 95% (inactive) | 91.3% (inactive) | 68.9% (inactive) | -26.1% (inactive) | 94.9 | 68.9 | -5.73% (inactive) | -0.32% (inactive)
6 | CCC(C(=O)NC1CCCC1)N(Cc1ccco1)C(=O)Cn1nnc(-c2ccc(C)cc2)n1 (stereo not given) | 97.5 | 97% (inactive) | 97.5% (inactive) | 106% (inactive) | 92.3% (inactive) | -1.87% (inactive) | 94.2 | 92.3 | -3.33% (inactive) | -3.44% (inactive)
7 | CC(C(=O)NCCCN1CCOCC1)n1cccc1C(=O)c1ccccc1 (stereo not given) | 90 | 76.5% (inactive) | 90% (inactive) | 97.4% (inactive) | 95% (inactive) | 5.71% (inactive) | 89.3 | 95 | -2.37% (inactive) | 0% (inactive)
8 | CN(CC(=O)Nc1ccc2c(c1)OCCO2)S(=O)(=O)c1ccc(Br)s1 | 90.5 | 94.5% (inactive) | 90.5% (inactive) | 111% (inactive) | 83.3% (inactive) | -10.7% (inactive) | 94 | 83.3 | -2.63% (inactive) | -10.8% (inactive)
9 | CN(C(=O)COC(=O)C1CCN(S(=O)(=O)c2cccs2)CC1)C1CCS(=O)(=O)C1 (stereo not given) | 118 | 127% (inactive) | 118% (inactive) | 94.9% (inactive) | 99.8% (inactive) | 12.6% (inactive) | 87.2 | 99.8 | -4.4% (inactive) | -7.74% (inactive)
10 | COc1ccc(C(=O)Nc2ccc(C)cn2)c(OC)c1 | 73.5 | 77% (inactive) | 73.5% (inactive) | 102% (inactive) | 85.4% (inactive) | 11.2% (inactive) | 74.2 | 85.4 | -4.19% (inactive) | 0.98% (inactive)
11 | Cc1nnc(NC(=O)Nc2cccc(Cl)c2)s1 | 86 | 89.5% (inactive) | 86% (inactive) | 76.8% (inactive) | 63% (inactive) | -21% (inactive) | 84.1 | 63 | -6.18% (inactive) | -4.03% (inactive)
12 | Cc1ccc(NC(=O)CN2CC(C)SC2=NC2CCCCC2)cc1 (stereo not given) | 84.5 | 113% (inactive) | 84.5% (inactive) | 96% (inactive) | 83.9% (inactive) | 0.935% (inactive) | 83 | 83.9 | -6.8% (inactive) | 1.94% (inactive)
13 | Cc1ccc(C(=O)CSc2nnc(-c3cccnc3)n2N)cc1 | 104 | 89.5% (inactive) | 104% (inactive) | 68.9% (inactive) | 28.2% (active) | -49.2% (inactive) | 77.4 | 28.2 | -0.93% (inactive) | 0.97% (inactive)
14 | COc1ccc(OC)c(NC(=O)C2CCN(c3cc(-c4ccccc4)nc4ncnn34)CC2)c1 | 95.5 | 76.5% (inactive) | 95.5% (inactive) | 71% (inactive) | 75.4% (inactive) | -0.75% (inactive) | 76.1 | 75.4 | -0.66% (inactive) | -0.48% (inactive)
